Measurements pooled from the literature.
Protocols differ between the studies behind these lines.

| Structure (SMILES) | test | setting | chromatographic logD |
| --- | --- | --- | --- |
| CC1=C(C#N)[C@@H](c2ccc(C#N)cc2C(F)(F)F)NC(=O)N1c1cccc(C(F)(F)F)c1 | HPLC | pH 7.5 | 3.2 |
| CC1=C(C(=O)O)C(=O)/C(=C\c2cc(C)n(-c3ccccc3C(F)(F)F)c2C)N1 | HPLC | pH 7.4 | 3.2 |
| CC(C)(C)C1=CC(=NNc2ccc([N+](=O)[O-])cc2[N+](=O)[O-])C=C(C(C)(C)C)C1=O | HPLC | pH 7.4 | > 5.3 |
| N#CC(c1ccc(CNc2cccc3c2CN(C2CCC(=O)NC2=O)C3=O)cc1)N1CCOCC1 (stereo not drawn) | HPLC | pH 7.4 | 2 |
| CCOC(=O)C1=C(C)N/C(=C/c2cc(C)n(-c3ccc(SC(F)(F)F)cc3)c2C)C1=O | HPLC | pH 7.4 | 3.8 |
| CO[C@H](C(=O)N1Cc2c(-c3ccc(C(=O)N4CCCc5ccccc54)cc3)cnn2C[C@H]1C(C)C)c1ccccc1 (single isomer, unassigned) | HPLC | pH 7.4 | 5.4 |
| O=C(Nc1ccccc1C(=O)NC1CC1)c1cccc(N2CCCC2=O)c1 |  | pH 7.4 | 4 |
| CCn1c(-c2nc3cc(C(=O)N4CCC[C@@H](N)C4)cc(OC)c3n2C)cc2cccnc21 | HPLC | pH 7.4 | 2.4 |
| CO[C@H](C(=O)N1Cc2c(-c3ccc(C(=O)N4CCCc5ccccc54)cc3)cnn2C[C@H]1C(C)C)c1cnn(C)c1 (single isomer, unassigned) | HPLC | pH 7.4 | 4.2 |
| CCOC(=O)C1=C(C)N/C(=C/c2cc(C)n(-c3ccc(CN4CCCCC4)cc3)c2C)C1=O | HPLC | pH 7.4 | 2.7 |
| CC1=C(C#N)[C@@H](c2ccc(C#N)cc2S(C)(=O)=O)N(C)C(=O)N1c1cccc(C(F)(F)F)c1 | HPLC | pH 7.5 | 3 |
| C[C@H](C(=O)N1Cc2c(-c3ccc(C(=O)N4CCCc5ccccc54)cc3)cnn2C[C@H]1C)c1ccccc1 | HPLC | pH 7.4 | 5.2 |
| O=C(Nc1ccc2c(c1)B(O)OC2)Nc1ccc(F)c(C(F)(F)F)c1 | HPLC | pH 7.4 | 2.5 |
| CC(=O)Nc1nc(-c2c(F)cccc2F)cs1 |  | pH 7.4 | 3.7 |
| CCn1c(-c2nc3ccc(C(=O)N4CCCC(N)C4)cc3n2C)cc2ccccc21 (stereo not drawn) | HPLC | pH 7.4 | 3 |
| CCOC(=O)C1=C(C)N/C(=C/c2cc(C)n(-c3ccc(S(=O)(=O)C(F)(F)F)cc3)c2C)C1=O | HPLC | pH 7.4 | 3.4 |
| CC(C)[C@@H]1Cn2ncc(-c3ccc(C(=O)N4CCCc5ccccc54)cc3)c2CN1C(=O)Cc1ccccc1 | HPLC | pH 7.4 | 5.3 |
| CCOC(=O)C1=C(C)N/C(=C/c2cc(C)n(-c3ccncc3)c2C)C1=O | HPLC | pH 7.4 | 1.9 |
| COc1ccc(-c2nc(C(=O)Nc3cccc(-c4nnc5n4CCCCC5)c3)cs2)cc1OC |  | pH 7.4 | 4.8 |
| Cc1cc(NC(=O)Nc2ccc3c(c2)OC(F)(F)O3)cc(C(F)(F)F)n1 | HPLC | pH 7.4 | 4.3 |
| CCOC(=O)C1=C(C)N/C(=C/c2cc(C)n(-c3ccc(CN4CCOCC4)cc3)c2C)C1=O | HPLC | pH 7.4 | 2.5 |
